Source: ChEMBL document CHEMBL1123030, “N-(Aminoalkyl)imide antineoplastic agents. Synthesis and biological activity” (J Med Chem, 1985)
Activity calls are given as the source filed them. The rule behind the calls is not given here.

Assays:
[1] = species: Homo sapiens; assay: Compound was tested for cytotoxic activity against human colon adenocarcinoma in vitro; IA means inactive; format: functional
[2] = test system: Mus musculus; assay: Compound was evaluated for inhibitory activity in vivo against P388 leukemia cells in mice at a dose of 200 mg/kg upon intraperitoneal administration; format: functional
Method in brief: (§1)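 Tumor source was ascites fluid implanted into BDF₁ mice. Tumor inoculation and drug dosing were both intraperitoneal, given once daily for 5 days (q1d × 5). Screening and data interpretation followed the general NCI protocol.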

[3] = test system: P388; assay: Inhibitory activity in vivo against P388 leukemia cells in mice at a dose of 100 mg/kg upon intraperitoneal administration; format: functional, Mus musculus; method in brief: as §1
[4] = test system: L1210; assay: Cytotoxic activity against L1210 leukemia in vitro.; format: functional, Mus musculus
[5] = test system: Mus musculus; assay: Compound was evaluated for inhibitory activity in vivo against P388 leukemia cells in mice at a dose of 8 mg/kg upon intraperitoneal administration; format: functional; method in brief: as §1
[6] = test system: Mus musculus; assay: Compound was evaluated for inhibitory activity in vivo against P388 leukemia cells in mice at a dose of 16 mg/kg upon intraperitoneal administration; format: functional; method in brief: as §1
[7] = test system: Mus musculus; assay: Compound was evaluated for inhibitory activity in vivo against P388 leukemia cells in mice at a dose of 2 mg/kg upon intraperitoneal administration; format: functional; method in brief: as §1
[8] = test system: Mus musculus; assay: Compound was evaluated for inhibitory activity in vivo against P388 leukemia cells in mice at a dose of 4 mg/kg upon intraperitoneal administration; format: functional; method in brief: as §1
[9] = test system: P388; assay: Inhibitory activity in vivo against P388 leukemia cells in mice at a dose of 12.5 mg/kg upon intraperitoneal administration; format: functional, Mus musculus; method in brief: as §1
[10] = test system: Mus musculus; assay: Compound was evaluated for inhibitory activity in vivo against P388 leukemia cells in mice at a dose of 6.25 mg/kg upon intraperitoneal administration; format: functional; method in brief: as §1
[11] = test system: P388; assay: Inhibitory activity in vivo against P388 leukemia cells in mice at a dose of 25 mg/kg upon intraperitoneal administration; format: functional, Mus musculus; method in brief: as §1
[12] = Cytotoxic activity against human colon adenocarcinoma in vitro; format: functional
[13] = test system: P388; assay: Inhibitory activity in vivo against P388 leukemia cells in mice at a dose of 50 mg/kg upon intraperitoneal administration; format: functional, Mus musculus; method in brief: as §1
[14] = test system: Mus musculus; assay: Compound was evaluated for inhibitory activity against B-16 melanoma in mice at a dose of 25 mg/kg upon intraperitoneal administration; format: functional
[15] = test system: Mus musculus; assay: Compound was evaluated for inhibitory activity against B-16 melanoma in mice at a dose of 3.13 mg/kg upon intraperitoneal administration; format: functional
[16] = test system: Mus musculus; assay: Compound was evaluated for inhibitory activity against B-16 melanoma in mice at a dose of 12.5 mg/kg upon intraperitoneal administration; format: functional
[17] = test system: Mus musculus; assay: Compound was evaluated for inhibitory activity against B-16 melanoma in mice at a dose of 6.25 mg/kg upon intraperitoneal administration; format: functional
[18] = test system: Mus musculus; assay: Compound was evaluated for inhibitory activity against B-16 melanoma in mice at a dose of 1.56 mg/kg upon intraperitoneal administration; format: functional
[19] = species: Homo sapiens; assay: Compound was tested for cytotoxic activity against human colon adenocarcinoma in vitro; format: functional
[20] = test system: Mus musculus; assay: Compound was evaluated for inhibitory activity in vivo against P388 leukemia cells in mice at a dose of 3.00 mg/kg upon intraperitoneal administration; format: functional; method in brief: as §1
[21] = test system: Mus musculus; assay: Compound was evaluated for inhibitory activity in vivo against P388 leukemia cells in mice at a dose of 3.12 mg/kg upon intraperitoneal administration; format: functional; method in brief: as §1
[22] = test system: Mus musculus; assay: Compound was evaluated for inhibitory activity in vivo against P388 leukemia cells in mice at a dose of 1.56 mg/kg upon intraperitoneal administration; format: functional; method in brief: as §1
[23] = test system: Mus musculus; assay: Compound was evaluated for inhibitory activity in vivo against P388 leukemia cells in mice at a dose of 1.50 mg/kg upon intraperitoneal administration; format: functional; conditions: dose 1.5 mg/kg; method in brief: as §1
[24] = test system: Mus musculus; assay: Compound was evaluated for inhibitory activity in vivo against P388 leukemia cells in mice at a dose of 0.75 mg/kg upon intraperitoneal administration; format: functional; method in brief: as §1
[25] = test system: Mus musculus; assay: Compound was evaluated for inhibitory activity in vivo against P388 leukemia cells in mice at a dose of 15 mg/kg upon intraperitoneal administration; format: functional; method in brief: as §1
[26] = test system: Mus musculus; assay: Compound was evaluated for inhibitory activity in vivo against P388 leukemia cells in mice at a dose of 60 mg/kg upon intraperitoneal administration; format: functional; method in brief: as §1
[27] = test system: L1210 leukemia (Mus musculus); assay: Compound was evaluated for inhibitory activity against L1210 leukemia in mice at a dose of 50 mg/kg upon intraperitoneal administration
[28] = test system: Mus musculus; assay: Compound was evaluated for inhibitory activity in vivo against P388 leukemia cells in mice at a dose of 30 mg/kg upon intraperitoneal administration; format: functional; method in brief: as §1
[29] = test system: L1210; assay: Compound was tested for cytotoxic activity against L1210 leukemia in vitro; IA means inactive; format: functional, cell-based; conditions: Mus musculus
[30] = test system: Mus musculus; assay: Compound was evaluated for inhibitory activity in vivo against P388 leukemia cells in mice at a dose of 120 mg/kg upon intraperitoneal administration; format: functional; method in brief: as §1
[31] = test system: Mus musculus; assay: Compound was evaluated for inhibitory activity in vivo against P388 leukemia cells in mice at a dose of 240 mg/kg upon intraperitoneal administration; format: functional; method in brief: as §1

Structure (SMILES)	Cytotoxic concentration [4] [nM]	T/C [9]	T/C [11]	Cytotoxic concentration [12] [nM]	T/C [13]	other results
CN(C)CCN1C(=O)c2cccc3cc(O)cc(c23)C1=O	1640					Cytotoxic concentration [1]: inactive; T/C [2]: 142; T/C [3]: 115
CN(C)CCN1C(=O)c2cccc3cc(N)cc(c23)C1=O [AMONAFIDE]						T/C [5]: 144; T/C [6]: 177; T/C [7]: 135; T/C [8]: 142
CCNCCN1C(=O)c2cccc3cc([N+](=O)[O-])cc(c23)C1=O.Cl	700	129	162			T/C [10]: 123
CN(C)CCCN1C(=O)c2cc([N+](=O)[O-])cc3cc([N+](=O)[O-])cc(c23)C1=O.Cl	1420	113	129	1180	154	
O=C1c2cccc3cc([N+](=O)[O-])cc(c23)C(=O)N1CCNCCO		151	163			T/C [14]: 216; T/C [15]: 142; T/C [16]: 219; T/C [17]: 174; T/C [18]: 112; T/C [10]: 137; Cytotoxic concentration [19]: 388 nM
CN(C)CCN1C(=O)c2cc([N+](=O)[O-])cc3cc([N+](=O)[O-])cc(c23)C1=O.Cl	36.1			41.3		T/C [20]: 169; T/C [21]: 167; T/C [22]: 155; T/C [23]: 167; T/C [24]: 159
CNCCN1C(=O)c2cccc3cc([N+](=O)[O-])cc(c23)C1=O.Cl	266	177				T/C [21]: 129; T/C [10]: 139
Cl.Nc1cc2c3c(cc(N)cc3c1)C(=O)N(CCN1CCCCC1)C2=O	1390	119		1270		T/C [25]: 136; T/C [26]: 191; T/C [27]: 145; T/C [28]: 142
Cl.O=C1c2cc([N+](=O)[O-])cc3cc([N+](=O)[O-])cc(c23)C(=O)N1CCN1CCOCC1	1130	112	131	722	147	
Cl.O=C1c2cccc3cc([N+](=O)[O-])cc(c23)C(=O)N1CCN1CCNCC1	1380	116	129		136	
Cl.O=C1c2cccc3cc([N+](=O)[O-])cc(c23)C(=O)N1CCN1CCCCC1	590	119	137		176	
CCN(CC)CCN1C(=O)c2cc([N+](=O)[O-])cc3cc([N+](=O)[O-])cc(c23)C1=O.Cl	347	141	207	820	215	
CN(C)CCN1C(=O)c2cccc3cccc(c23)C1=O	2050		116		130	T/C [3]: 166
COc1ccc2c3c(ccc(OC)c13)C(=O)N(CCN(C)C)C2=O			102		120	T/C [2]: 123; T/C [3]: 118; Cytotoxic concentration [29]: inactive
O=C1c2cc([N+](=O)[O-])cc3cc([N+](=O)[O-])cc(c23)C(=O)N1CCNCCO.O=S(=O)(O)O	431			1250		T/C [30]: 123; T/C [26]: 123; T/C [31]: 132; T/C [28]: 118
